Measurements published in ChEMBL document CHEMBL1157665, “Novel 4-thiazolidinone derivatives as potential antifungal and antibacterial drugs” (2010).
In brackets after ≈: the same amount, converted by molar mass.

What was measured:
Talaromyces funiculosus [1] = test: Antifungal activity against Penicillium funiculosum ATCC 36839 after 72 hrs by serial dilution method; type: functional; settings: ATCC 36839, 72 h
In short: (§1)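 Fungi were kept on malt agar at 4 °C and sub-cultured monthly. Spores were washed off the agar with sterile 0.85% saline containing 0.1% Tween 80 (v/v). Modified microdilution in 96-well plates. MIC is the lowest concentration with no visible growth under the binocular microscope. Inoculum checked on malt agar for contamination and validity.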

Pseudomonas aeruginosa [2] = test: Antibacterial activity against Pseudomonas aeruginosa ATCC 27853 after 72 hrs by serial sub-cultivation method; type: functional; settings: ATCC 27853, 72 h
In short: (§2)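 MBC was found by serial sub-cultivation of 2 µl from the MIC wells into plates holding 100 µl broth per well, then incubation for 72 h. MBC is the lowest concentration with no visible growth, i.e. 99.5% killing of the original inoculum. Bacterial inoculum was 1.0 × 10^4 cfu per well in LB broth. Duplicate, repeated three times.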

Salmonella typhimurium [3] = test: Antibacterial activity against Salmonella Typhimurium ATCC 13311 after 72 hrs by serial sub-cultivation method; type: functional, Salmonella enterica subsp. enterica serovar Typhimurium; settings: Salmonella enterica, ATCC 13311, 72 h; in short: as §2
Aspergillus niger [4] = test: Antifungal activity against Aspergillus niger ATCC 6275 after 72 hrs by serial dilution method; type: functional; settings: ATCC 6275, 72 h; in short: as §1
Talaromyces funiculosus [5] = test: Antifungal activity against Penicillium funiculosum ATCC 36839 after 72 hrs by serial sub-cultivation method; type: functional; settings: ATCC 36839, 72 h
In short: (§3)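 MFC was found by serial sub-cultivation of 2 µl into plates holding 100 µl broth per well, then incubation 72 h at 28 °C. MFC is the lowest concentration with no visible growth, taken as 99.5% killing of the original inoculum. Spore inocula came from malt agar cultures washed with 0.85% saline and 0.1% Tween 80.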

Micrococcus flavus [6] = test: Antibacterial activity against Micrococcus flavus ATCC 10240 after 72 hrs by serial sub-cultivation method; type: functional; settings: ATCC 10240, 72 h; in short: as §2
Aspergillus flavus [7] = test: Antifungal activity against Aspergillus flavus ATCC 9643 after 72 hrs by serial sub-cultivation method; type: functional; settings: ATCC 9643, 72 h; in short: as §3
Bacillus cereus [8] = test: Antibacterial activity against Bacillus cereus clinical isolate after 72 hrs by serial sub-cultivation method; type: functional; in short: as §2
Micrococcus flavus [9] = test: Antibacterial activity against Micrococcus flavus ATCC 10240 after 24 hrs; type: functional; settings: ATCC 10240, 24 h
In short: (§4)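 Broth microdilution MIC in 96-well plates. Compounds in LB broth with bacterial inoculum of 1.0 × 10^4 cfu per well, from suspensions adjusted with sterile saline to 1.0 × 10⁵ CFU/ml. Incubated 24 h at […] as printed. MIC taken as the lowest concentration with no visible growth under the binocular microscope. OD at 655 nm also read against blank. Streptomycin and ampicillin as positive controls. Duplicate, repeated three times.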

Trichoderma viride [10] = test: Antifungal activity against Trichoderma viride IAM 5061 after 72 hrs by serial dilution method; type: functional; settings: IAM 5061, 72 h; in short: as §1
Trichoderma viride [11] = test: Antifungal activity against Trichoderma viride IAM 5061 after 72 hrs by serial sub-cultivation method; type: functional; settings: IAM 5061, 72 h; in short: as §3
Bacillus cereus [12] = test: Antibacterial activity against Bacillus cereus clinical isolate after 24 hrs; type: functional; in short: as §4
Escherichia coli [13] = test: Antibacterial activity against Escherichia coli ATCC 35210 after 72 hrs by serial sub-cultivation method; type: functional; settings: ATCC 35210, 72 h; in short: as §2
Aspergillus versicolor [14] = test: Antifungal activity against Aspergillus versicolor ATCC 11730 after 72 hrs by serial sub-cultivation method; type: functional; settings: ATCC 11730, 72 h; in short: as §3
Fulvia fulva [15] = test: Antifungal activity against Fulvia fulva TK 5318 after 72 hrs by serial dilution method; type: functional; settings: TK 5318, 72 h; in short: as §1
Fulvia fulva [16] = test: Antifungal activity against Fulvia fulva TK 5318 after 72 hrs by serial sub-cultivation method; type: functional; settings: TK 5318, 72 h; in short: as §3
Salmonella typhimurium [17] = test: Antibacterial activity against Salmonella Typhimurium ATCC 13311 after 24 hrs; type: functional, Salmonella enterica subsp. enterica serovar Typhimurium; settings: Salmonella enterica, ATCC 13311, 24 h; in short: as §4
Aspergillus fumigatus [18] = test: Antifungal activity against Aspergillus fumigatus plant isolate after 72 hrs by serial dilution method
Aspergillus niger [19] = test: Antifungal activity against Aspergillus niger ATCC 6275 after 72 hrs by serial sub-cultivation method; type: functional; settings: ATCC 6275, 72 h; in short: as §3
Listeria monocytogenes [20] = test: Antibacterial activity against Listeria monocytogenes NCTC 7973 after 72 hrs by serial sub-cultivation method; type: functional; settings: NCTC 7973, 72 h; in short: as §2
Escherichia coli [21] = test: Antibacterial activity against Escherichia coli ATCC 35210 after 24 hrs; type: functional; settings: ATCC 35210, 24 h; in short: as §4
Pseudomonas aeruginosa [22] = test: Antibacterial activity against Pseudomonas aeruginosa ATCC 27853 after 24 hrs; type: functional; settings: ATCC 27853, 24 h; in short: as §4
Proteus mirabilis [23] = test: Antibacterial activity against Proteus mirabilis after 72 hrs by serial sub-cultivation method; type: functional; in short: as §2
Penicillium ochrochloron [24] = test: Antifungal activity against Penicillium ochrochloron ATCC 9112 after 72 hrs by serial dilution method; type: functional; settings: ATCC 9112, 72 h; in short: as §1
Penicillium ochrochloron [25] = test: Antifungal activity against Penicillium ochrochloron ATCC 9112 after 72 hrs by serial sub-cultivation method; type: functional; settings: ATCC 9112, 72 h; in short: as §3
Proteus mirabilis [26] = test: Antibacterial activity against Proteus mirabilis after 24 hrs; type: functional; in short: as §4
Aspergillus fumigatus [27] = test: Antifungal activity against Aspergillus fumigatus plant isolate after 72 hrs by serial sub-cultivation method
Aspergillus versicolor [28] = test: Antifungal activity against Aspergillus versicolor ATCC 11730 after 72 hrs by serial dilution method; type: functional; settings: ATCC 11730, 72 h; in short: as §1
Staphylococcus aureus [29] = test: Antibacterial activity against Staphylococcus aureus ATCC 6538 after 24 hrs; type: functional; settings: ATCC 6538, 24 h; in short: as §4
Staphylococcus aureus [30] = test: Antibacterial activity against Staphylococcus aureus ATCC 6538 after 72 hrs by serial sub-cultivation method; type: functional; settings: ATCC 6538, 72 h; in short: as §2
Listeria monocytogenes [31] = test: Antibacterial activity against Listeria monocytogenes NCTC 7973 after 24 hrs; type: functional; settings: NCTC 7973, 24 h; in short: as §4
Aspergillus flavus [32] = test: Antifungal activity against Aspergillus flavus ATCC 9643 after 72 hrs by serial dilution method; type: functional; settings: ATCC 9643, 72 h; in short: as §1

MIC (Talaromyces funiculosus [1]) [µM]	MIC (Aspergillus niger [4]) [µM]	MIC (Micrococcus flavus [9]) [µM]	MIC (Trichoderma viride [10]) [µM]	MIC (Bacillus cereus [12]) [µM]	MIC (Fulvia fulva [15]) [µM]	MIC (Salmonella typhimurium [17]) [µM]	SMILES	MBC (Pseudomonas aeruginosa [2]) [µM]	MBC (Salmonella typhimurium [3]) [µM]	MFC (Talaromyces funiculosus [5]) [µM]	MBC (Micrococcus flavus [6]) [µM]	MFC (Aspergillus flavus [7]) [µM]	MBC (Bacillus cereus [8]) [µM]	MFC (Trichoderma viride [11]) [µM]	MBC (Escherichia coli [13]) [µM]	MFC (Aspergillus versicolor [14]) [µM]	MFC (Fulvia fulva [16]) [µM]	MIC (Aspergillus fumigatus [18]) [µM]	MFC (Aspergillus niger [19]) [µM]	MBC (Listeria monocytogenes [20]) [µM]	also measured
21.5 (≈ 10 µg/mL)	10.8 (≈ 5.04 µg/mL)	21.5 (≈ 10 µg/mL)	10.8 (≈ 5.04 µg/mL)	21.5 (≈ 10 µg/mL)	16.1 (≈ 7.51 µg/mL)	21.5 (≈ 10 µg/mL)	O=C1N/C(=N/c2nc(C34CC5CC(CC(C5)C3)C4)cs2)S/C1=C\c1ccc([N+](=O)[O-])cc1	43 (≈ 20.1 µg/mL)	21.5 (≈ 10 µg/mL)	21.5 (≈ 10 µg/mL)	21.5 (≈ 10 µg/mL)	21.5 (≈ 10 µg/mL)	21.5 (≈ 10 µg/mL)	21.5 (≈ 10 µg/mL)	43 (≈ 20.1 µg/mL)	21.5 (≈ 10 µg/mL)	21.5 (≈ 10 µg/mL)	16.1 (≈ 7.51 µg/mL)	21.5 (≈ 10 µg/mL)	43 (≈ 20.1 µg/mL)	MIC (Escherichia coli [21]): 21.5 µM (≈ 10 µg/mL); MIC (Pseudomonas aeruginosa [22]): 21.5 µM (≈ 10 µg/mL); MBC (Proteus mirabilis [23]): 64.5 µM (≈ 30.1 µg/mL); MIC (Penicillium ochrochloron [24]): 16.1 µM (≈ 7.51 µg/mL); MFC (Penicillium ochrochloron [25]): 21.5 µM (≈ 10 µg/mL); MIC (Proteus mirabilis [26]): 43 µM (≈ 20.1 µg/mL); MFC (Aspergillus fumigatus [27]): 21.5 µM (≈ 10 µg/mL); MIC (Aspergillus versicolor [28]): 16.1 µM (≈ 7.51 µg/mL); MIC (Staphylococcus aureus [29]): 16.1 µM (≈ 7.51 µg/mL); MBC (Staphylococcus aureus [30]): 43 µM (≈ 20.1 µg/mL); MIC (Listeria monocytogenes [31]): 21.5 µM (≈ 10 µg/mL); MIC (Aspergillus flavus [32]): 16.1 µM (≈ 7.51 µg/mL)
10.8 (≈ 5.04 µg/mL)	10.8 (≈ 5.04 µg/mL)	21.5 (≈ 10 µg/mL)	5.4 (≈ 2.52 µg/mL)	16.1 (≈ 7.51 µg/mL)	10.8 (≈ 5.04 µg/mL)	10.8 (≈ 5.04 µg/mL)	O=C1N/C(=N/c2nc(C34CC5CC(CC(C5)C3)C4)cs2)S/C1=C\c1cccc([N+](=O)[O-])c1	43 (≈ 20.1 µg/mL)	21.5 (≈ 10 µg/mL)	21.5 (≈ 10 µg/mL)	43 (≈ 20.1 µg/mL)	21.5 (≈ 10 µg/mL)	21.5 (≈ 10 µg/mL)	10.8 (≈ 5.04 µg/mL)	21.5 (≈ 10 µg/mL)	21.5 (≈ 10 µg/mL)	16.1 (≈ 7.51 µg/mL)	16.1 (≈ 7.51 µg/mL)	21.5 (≈ 10 µg/mL)	43 (≈ 20.1 µg/mL)	MIC (Escherichia coli [21]): 21.5 µM (≈ 10 µg/mL); MIC (Pseudomonas aeruginosa [22]): 21.5 µM (≈ 10 µg/mL); MBC (Proteus mirabilis [23]): 64.5 µM (≈ 30.1 µg/mL); MIC (Penicillium ochrochloron [24]): 10.8 µM (≈ 5.04 µg/mL); MFC (Penicillium ochrochloron [25]): 21.5 µM (≈ 10 µg/mL); MIC (Proteus mirabilis [26]): 43 µM (≈ 20.1 µg/mL); MFC (Aspergillus fumigatus [27]): 21.5 µM (≈ 10 µg/mL); MIC (Aspergillus versicolor [28]): 16.1 µM (≈ 7.51 µg/mL); MIC (Staphylococcus aureus [29]): 21.5 µM (≈ 10 µg/mL); MBC (Staphylococcus aureus [30]): 43 µM (≈ 20.1 µg/mL); MIC (Listeria monocytogenes [31]): 21.5 µM (≈ 10 µg/mL); MIC (Aspergillus flavus [32]): 16.1 µM (≈ 7.51 µg/mL)
